Assay results taken from ChEMBL document CHEMBL3286335, “Synthesis of 2,3,6-trideoxy sugar triazole hybrids as potential new broad spectrum antimicrobial agents” (Eur J Med Chem, 2014).
Converted amounts (≈) assume the structure as drawn.

Tests used:
Staphylococcus aureus [1] = test: Antimicrobial activity against Staphylococcus aureus ATCC 25923 after 24 hrs by microbroth dilution method; assay type: functional; conditions: ATCC 25923, 24 h
Outline: (§1)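 Broth microdilution per NCCLS guidelines. Bacteria in Mueller-Hinton broth; fungi in MOPS-buffered RPMI 1640. Test compounds at 50-0.36 µg/mL, standard drugs over 32-0.0018 µg/mL. Inoculum 1-5 × 10^3 cells/mL, 35 °C in a moist chamber. A492 read at 24 h for bacteria, 48 h for C. albicans, 72 h for A. fumigatus, C. neoformans and S. schenckii, 96 h for T. mentagrophytes. MIC taken as 90% growth inhibition relative to growth control.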

L929 [2] = test: Cytotoxicity against mouse L929 cells assessed as change in morphology at MIC after 24 hrs using Giemsa staining by phase contrast microscopy; assay type: cell-based; conditions: l929, 24 h
Outline: (§2)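 Mouse fibroblast L929 cells grown in DMEM with 10% FBS and antibiotic/antimycotic at 37 °C, 5% CO2. Medium switched to serum-free DMEM at 90% confluency, then compounds added (DMSO stocks) for 24 h. Cells fixed, stained with Giemsa for 30 min at 37 °C, washed with PBS, air dried and examined by phase-contrast microscopy.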

Sporothrix schenckii = test: Antimicrobial activity against Sporothrix schenckii after 72 hrs by microbroth dilution method; assay type: functional; outline: as §1
Aspergillus fumigatus [3] = test: Antimicrobial activity against Aspergillus fumigatus after 72 hrs by microbroth dilution method; assay type: functional; outline: as §1
Staphylococcus aureus [4] = test: Antimicrobial activity against vancomycin-resistant Staphylococcus aureus after 24 hrs by microbroth dilution method; assay type: functional
Outline: (§3)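 Microbroth dilution in Mueller Hinton broth, following NCCLS guidelines. Test compounds were run at 50-0.36 µg/mL against an initial inoculum of 1-5 × 10^3 cells/mL. Plates were incubated in a moist chamber at 35 °C, and absorbance at 492 nm was read after 24 h. MIC was taken as 90% growth inhibition relative to the growth control.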

Candida albicans [5] = test: Antimicrobial activity against Candida albicans after 48 hrs by microbroth dilution method; assay type: functional; outline: as §1
Cryptococcus neoformans = test: Antimicrobial activity against Cryptococcus neoformans after 72 hrs by microbroth dilution method; assay type: functional; outline: as §1
Staphylococcus aureus [6] = test: Antimicrobial activity against methicillin-resistant Staphylococcus aureus after 24 hrs by microbroth dilution method; assay type: functional; outline: as §3
L929 [7] = test: Cytotoxicity against mouse L929 cells assessed as change in morphology at 50 ug/ml after 24 hrs using Giemsa staining by phase contrast microscopy; assay type: cell-based; conditions: l929, 24 h; outline: as §2
L929 [8] = test: Cytotoxicity against mouse L929 cells assessed as reduction in cell viability after 24 hrs by MTT assay; assay type: cell-based; conditions: l929, 24 h
Outline: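 L929 fibroblasts in DMEM with 10% FBS at 37 °C, 5% CO2. Seeded at 1×10^3 cells per well, switched to serum-free DMEM at 90% confluency. Compounds from 1 mg/mL DMSO stocks tested at nine twofold dilutions for 24 h. MTT readout: viability = (A570−A630) sample / (A570−A630) control × 100.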

[9] = system: Trichophyton mentagrophytes; test: Antimicrobial activity against Trichophyton mentagrophytes after 96 hrs by microbroth dilution method; assay type: functional; outline: as §1
Pseudomonas aeruginosa = test: Antimicrobial activity against Pseudomonas aeruginosa ATCC BAA-427 after 24 hrs by microbroth dilution method; assay type: functional; conditions: ATCC BAA-427, 24 h; outline: as §1
Klebsiella pneumoniae [10] = test: Antimicrobial activity against Klebsiella pneumoniae ATCC 27736 after 24 hrs by microbroth dilution method; assay type: functional; conditions: ATCC 27736, 24 h; outline: as §1
Escherichia coli = test: Antimicrobial activity against Escherichia coli ATCC 9637 after 24 hrs by microbroth dilution method; assay type: functional; conditions: ATCC 9637, 24 h; outline: as §1
[11] = system: Trichophyton mentagrophytes; test: Ratio of fluconazole MIC to compound MIC for Trichophyton mentagrophytes after 96 hrs by microbroth dilution method; assay type: functional
[12] = system: Trichophyton mentagrophytes; test: Ratio of miconazole MIC to compound MIC for Trichophyton mentagrophytes after 96 hrs by microbroth dilution method; assay type: functional
Staphylococcus aureus [13] = test: Ratio of vancomycin MIC to compound MIC for Staphylococcus aureus ATCC 25923 after 24 hrs by microbroth dilution method; assay type: functional
Klebsiella pneumoniae [14] = test: Ratio of ampicillin MIC to compound MIC for Klebsiella pneumoniae ATCC 27736 after 24 hrs by microbroth dilution method; assay type: functional
Klebsiella pneumoniae [15] = test: Ratio of methicillin MIC to compound MIC for Klebsiella pneumoniae ATCC 27736 after 24 hrs by microbroth dilution method; assay type: functional
Klebsiella pneumoniae [16] = test: Ratio of vancomycin MIC to compound MIC for Klebsiella pneumoniae ATCC 27736 after 24 hrs by microbroth dilution method; assay type: functional
Staphylococcus aureus [17] = test: Ratio of ampicillin MIC to compound MIC for Staphylococcus aureus ATCC 25923 after 24 hrs by microbroth dilution method; assay type: functional
Klebsiella pneumoniae [18] = test: Ratio of gentamycin MIC to compound MIC for Klebsiella pneumoniae ATCC 27736 after 24 hrs by microbroth dilution method; assay type: functional
Candida albicans [19] = test: Ratio of miconazole MIC to compound MIC for Candida albicans after 48 hrs by microbroth dilution method; assay type: functional
Aspergillus fumigatus [20] = test: Ratio of clotrimazole MIC to compound MIC for Aspergillus fumigatus after 72 hrs by microbroth dilution method; assay type: functional
Aspergillus fumigatus [21] = test: Ratio of miconazole MIC to compound MIC for Aspergillus fumigatus after 72 hrs by microbroth dilution method; assay type: functional

Row | Compound | MIC (Staphylococcus aureus [1]) [µg/mL] | Activity (L929 [2]) | MIC (Sporothrix schenckii) [µg/mL] | MIC (Aspergillus fumigatus [3]) [µg/mL] | MIC (Staphylococcus aureus [4]) [µg/mL] | MIC (Candida albicans [5]) [µg/mL] | MIC (Cryptococcus neoformans) [µg/mL] | MIC (Staphylococcus aureus [6]) [µg/mL] | Activity (L929 [7]) | Activity (L929 [8]) | MIC [9] [µg/mL] | MIC (Pseudomonas aeruginosa) [µg/mL] | MIC (Klebsiella pneumoniae [10]) [µg/mL] | MIC (Escherichia coli) [µg/mL] | other results
1 | CC(C)CCO[C@@H]1C=CC(=O)[C@@H](Cn2cc(CCCCl)nn2)O1 | 1.56 (≈ 4.56 µM) | Non-toxic | 12.5 (≈ 36.6 µM) | 50 (≈ 146 µM) | 6.25 (≈ 18.3 µM) | 25 (≈ 73.1 µM) | 50 (≈ 146 µM) | 6.25 (≈ 18.3 µM) | Toxic | Dose-dependent effect | 50 (≈ 146 µM) | 50 (≈ 146 µM) | 3.12 (≈ 9.13 µM) | 50 (≈ 146 µM) | –
2 | CCCCO[C@@H]1C=CC(=O)[C@@H](Cn2cc(CCCCl)nn2)O1 | 12.5 (≈ 38.1 µM) | Non-toxic | 3.12 (≈ 9.52 µM) | > 50 | > 50 | 25 (≈ 76.3 µM) | 50 (≈ 153 µM) | > 50 | Toxic | Dose-dependent effect | 0.39 (≈ 1.19 µM) | > 50 | > 50 | > 50 | Ratio [11]: 40; Ratio [12]: 2
3 | CCCCCc1cn(C[C@H]2O[C@H](OCCC(C)C)C=CC2=O)nn1 | 3.12 (≈ 9.3 µM) | Non-toxic | 12.5 (≈ 37.3 µM) | > 50 | 6.25 (≈ 18.6 µM) | > 50 | > 50 | 6.25 (≈ 18.6 µM) | Toxic | Dose-dependent effect | 3.12 (≈ 9.3 µM) | > 50 | 3.12 (≈ 9.3 µM) | > 50 | –
4 | CCCCCCc1cn(C[C@H]2O[C@H](OCCC(C)C)C=CC2=O)nn1 | 3.12 (≈ 8.93 µM) | Non-toxic | 25 (≈ 71.5 µM) | > 50 | 6.25 (≈ 17.9 µM) | > 50 | > 50 | 6.25 (≈ 17.9 µM) | Toxic | Dose-dependent effect | 12.5 (≈ 35.8 µM) | > 50 | 1.56 (≈ 4.46 µM) | > 50 | –
5 | CCCCCCCCc1cn(C[C@H]2O[C@H](OCCC(C)C)C=CC2=O)nn1 | 0.78 (≈ 2.07 µM) | Non-toxic | 50 (≈ 132 µM) | > 50 | 3.12 (≈ 8.26 µM) | > 50 | > 50 | 3.12 (≈ 8.26 µM) | Toxic | Dose-dependent effect | 3.12 (≈ 8.26 µM) | > 50 | 0.78 (≈ 2.07 µM) | > 50 | Ratio (Staphylococcus aureus [13]): 16; Ratio (Klebsiella pneumoniae [14]): 16; Ratio (Klebsiella pneumoniae [15]): 8; Ratio (Klebsiella pneumoniae [16]): 16; Ratio (Staphylococcus aureus [17]): 16; Ratio (Klebsiella pneumoniae [18]): 2
6 | CCCCCCCCc1cn(C[C@H]2O[C@H](OCCCC)C=CC2=O)nn1 | 6.25 (≈ 17.2 µM) | – | 25 (≈ 68.8 µM) | > 50 | > 50 | 6.25 (≈ 17.2 µM) | 25 (≈ 68.8 µM) | > 50 | – | – | 6.25 (≈ 17.2 µM) | > 50 | > 50 | > 50 | Ratio (Candida albicans [19]): 4
7 | CC(C)CCO[C@@H]1C=CC(=O)[C@@H](Cn2cc(C=O)nn2)O1 | 50 (≈ 170 µM) | Non-toxic | 25 (≈ 85.2 µM) | 25 (≈ 85.2 µM) | > 50 | > 50 | 50 (≈ 170 µM) | > 50 | Toxic | Dose-dependent effect | 3.12 (≈ 10.6 µM) | 50 (≈ 170 µM) | 50 (≈ 170 µM) | 50 (≈ 170 µM) | –
8 | CC(C)CCO[C@@H]1C=CC(=O)[C@@H](Cn2cc(C(C)(C)C)nn2)O1 | 1.56 (≈ 4.85 µM) | Non-toxic | 12.5 (≈ 38.9 µM) | > 50 | 12.5 (≈ 38.9 µM) | 25 (≈ 77.8 µM) | 25 (≈ 77.8 µM) | 12.5 (≈ 38.9 µM) | Toxic | Dose-dependent effect | > 50 | > 50 | > 50 | > 50 | –
9 | CC(C)CCO[C@@H]1C=CC(=O)[C@@H](Cn2cc(-c3ccccc3)nn2)O1 | 6.25 (≈ 18.3 µM) | Non-toxic | 12.5 (≈ 36.6 µM) | 50 (≈ 146 µM) | 12.5 (≈ 36.6 µM) | 12.5 (≈ 36.6 µM) | 25 (≈ 73.2 µM) | 12.5 (≈ 36.6 µM) | Toxic | Dose-dependent effect | 50 (≈ 146 µM) | 50 (≈ 146 µM) | 3.12 (≈ 9.14 µM) | 50 (≈ 146 µM) | –
10 | CC(C)CCO[C@@H]1C=CC(=O)[C@@H](Cn2cc(-c3ccc(F)cc3)nn2)O1 | 0.78 (≈ 2.17 µM) | Non-toxic | 6.25 (≈ 17.4 µM) | 50 (≈ 139 µM) | 3.12 (≈ 8.68 µM) | 6.25 (≈ 17.4 µM) | 50 (≈ 139 µM) | 3.12 (≈ 8.68 µM) | Toxic | Dose-dependent effect | 1.56 (≈ 4.34 µM) | > 50 | > 50 | > 50 | Ratio (Staphylococcus aureus [13]): 16; Ratio (Candida albicans [19]): 4; Ratio (Staphylococcus aureus [17]): 16
11 | CC(C)CCO[C@@H]1C=CC(=O)[C@@H](Cn2cc(COCC34CC5CC(CC(C5)C3)C4)nn2)O1 | 1.56 (≈ 3.52 µM) | Non-toxic | 50 (≈ 113 µM) | 1.56 (≈ 3.52 µM) | 3.12 (≈ 7.03 µM) | > 50 | 50 (≈ 113 µM) | 3.12 (≈ 7.03 µM) | Toxic | Dose-dependent effect | 1.56 (≈ 3.52 µM) | 50 (≈ 113 µM) | 0.78 (≈ 1.76 µM) | 50 (≈ 113 µM) | Ratio (Klebsiella pneumoniae [14]): 16; Ratio (Aspergillus fumigatus [20]): 5; Ratio (Klebsiella pneumoniae [15]): 8; Ratio (Klebsiella pneumoniae [16]): 16; Ratio (Klebsiella pneumoniae [18]): 2; Ratio (Aspergillus fumigatus [21]): 8
12 | CCCCCCCCc1cnnn1C[C@H]1O[C@H](OCCC(C)C)C=CC1=O | 0.78 (≈ 2.07 µM) | Non-toxic | 6.25 (≈ 16.6 µM) | > 50 | 12.5 (≈ 33.1 µM) | 50 (≈ 132 µM) | 25 (≈ 66.2 µM) | 12.5 (≈ 33.1 µM) | Toxic | Dose-dependent effect | 25 (≈ 66.2 µM) | > 50 | 50 (≈ 132 µM) | > 50 | Ratio (Staphylococcus aureus [13]): 16; Ratio (Staphylococcus aureus [17]): 16
